From PubChem BioAssay
Shown are actives, neighbours in structure and some others; about 2.3% of the full set was active somewhere.
ADAM10 inh: human ADAM10 inhibitors, primary screen, biochemical, QFRET, HTS | AID 720582, 2013 | inhibition, % at 7 µM | recombinant ADAM10, EDANS/DABCYL FRET peptide cleavage, 3 h | 0.62% of 370,000 active;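 active means inhibition above a per-campaign cutoff equal to the mean of compounds falling between control-based bounds plus 3 SD, cut at about 20% in these data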
Tb MetRS inh: T. brucei MetRS inhibitors, primary screen, biochemical, luminescence; inhibition, % at 11.9 µM; 0.4% of 360,000 active; purified T. brucei MetRS, ATP depletion, Kinase-Glo luminescence; methionyl-tRNA synthetase (Trypanosoma brucei brucei); AID 624268, 2012;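 active means inhibition above a per-plate cutoff of the control wells' mean inhibition plus 3 SD, cut at about 5.5% in these data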
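System: purified T. brucei MetRS enzyme / Detection: Kinase-Glo luciferase luminescence reporting remaining unconsumed ATP / Medium: HEPES buffer with MgCl2, KCl, DTT, spermine, BSA, pyrophosphatase / Replication: singlicate, one well per compound / Evaluation: percent inhibition relative to median high and low control wells / Schedule: 2 h aminoacylation at 25 °C after 15 min preincubation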
PLCb3 inh: human PLC-beta3 inhibitors, primary screen, biochemical, fluorescence | Purified PLC-beta3, fluorogenic substrate | inhibition, % at 12.2 µM | 0.18% of 370,000 active | AID 720704, 2013; in the data active means inhibition above about 11%
PLCg1 inh: PLC-gamma1 enzyme inhibitors, primary screen, biochemical, fluorescence, purified enzyme; 1-phosphatidylinositol 4,5-bisphosphate phosphodiesterase gamma-1 (Homo sapiens), P19174; inhibition, % at 12.2 µM; 0.84% of 370,000 active; fluorogenic substrate
Target sequence (P19174 whole entry, looked up): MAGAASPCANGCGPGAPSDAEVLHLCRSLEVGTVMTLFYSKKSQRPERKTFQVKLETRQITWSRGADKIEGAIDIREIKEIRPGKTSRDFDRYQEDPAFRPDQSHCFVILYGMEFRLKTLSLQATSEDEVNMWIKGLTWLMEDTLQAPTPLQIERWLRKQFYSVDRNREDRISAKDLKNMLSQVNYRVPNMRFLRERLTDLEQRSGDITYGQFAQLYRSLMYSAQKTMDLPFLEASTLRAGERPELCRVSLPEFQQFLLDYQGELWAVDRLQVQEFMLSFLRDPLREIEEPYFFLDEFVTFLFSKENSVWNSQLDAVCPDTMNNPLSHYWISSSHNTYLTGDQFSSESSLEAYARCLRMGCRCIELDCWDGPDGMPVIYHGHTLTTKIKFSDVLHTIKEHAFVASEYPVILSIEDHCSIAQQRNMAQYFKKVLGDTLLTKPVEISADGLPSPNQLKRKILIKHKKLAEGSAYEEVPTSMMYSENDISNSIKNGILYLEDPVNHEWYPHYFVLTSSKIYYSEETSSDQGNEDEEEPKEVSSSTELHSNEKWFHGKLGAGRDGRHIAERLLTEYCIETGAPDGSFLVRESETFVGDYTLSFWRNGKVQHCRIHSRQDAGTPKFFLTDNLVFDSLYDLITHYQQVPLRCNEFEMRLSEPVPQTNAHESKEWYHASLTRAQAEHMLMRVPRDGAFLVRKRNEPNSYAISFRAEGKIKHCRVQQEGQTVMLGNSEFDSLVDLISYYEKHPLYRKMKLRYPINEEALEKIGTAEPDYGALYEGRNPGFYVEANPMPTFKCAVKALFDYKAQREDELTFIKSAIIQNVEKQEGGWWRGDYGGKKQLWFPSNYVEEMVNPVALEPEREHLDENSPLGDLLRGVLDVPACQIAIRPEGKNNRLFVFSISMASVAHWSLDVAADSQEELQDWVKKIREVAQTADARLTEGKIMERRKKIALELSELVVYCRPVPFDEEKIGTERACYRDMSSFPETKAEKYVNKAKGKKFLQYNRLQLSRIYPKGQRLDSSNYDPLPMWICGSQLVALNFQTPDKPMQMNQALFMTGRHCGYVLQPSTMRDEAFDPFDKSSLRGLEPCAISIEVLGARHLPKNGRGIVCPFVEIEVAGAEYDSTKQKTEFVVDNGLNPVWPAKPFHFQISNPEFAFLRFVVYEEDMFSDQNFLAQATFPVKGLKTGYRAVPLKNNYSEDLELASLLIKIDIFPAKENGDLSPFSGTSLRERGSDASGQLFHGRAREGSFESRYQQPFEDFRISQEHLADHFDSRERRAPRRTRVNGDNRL
ADAM17 inh: ADAM17 inhibitors, primary screen, biochemical, QFRET. AID 720648, 2013. recombinant ADAM17, EDANS/DABCYL FRET peptide cleavage. 0.83% of 370,000 active. Disintegrin and metalloproteinase domain-containing protein 17 (Homo sapiens), P78536. inhibition, % at 6.95 µM;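 active means inhibition above the mean of compounds lying between control limits plus 3 SD, set per campaign, cut at about 8.5% in these data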
PLCgamma1 ctr: PLC-gamma1 enzyme inhibitors, counter-screen for PLC-beta3 inhibitor project, biochemical, fluorescence. 3.1% of 3,300 active. shares compounds with PLCg1 inh. purified PLC-gamma1, fluorogenic substrate. inhibition, % at 12.3 µM. AID 743258, 2014
PLCb3 confirm: PLC-beta3 inhibitor confirmation, biochemical, fluorescence, purified enzyme | shares compounds with PLCg1 inh | fluorogenic substrate fluorescence | inhibition, % at 12.3 µM | 1% of 3,300 active; in the data active means inhibition above about 11%
A number is an active result; 0 = inactive; - = not tested or not shown. Unless noted, no stated cut-off is given here; in the data, active means inhibition above about 9.5%; inactive means the rest.

SMILES | ADAM10 inh | Tb MetRS inh | PLCb3 inh | PLCg1 inh | ADAM17 inh | PLCgamma1 ctr | PLCb3 confirm
Cc1cccc(C)c1NC(=O)CNC(=O)c1ccccc1OCc1ccccc1 | 0 | 0 | 0 | 0 | 0 | - | -
O=C(NCc1ccccc1)c1cc(C2CCCCN2C(=O)c2ccc3c(c2)CCO3)on1 (stereo unspecified) | 0 | 0 | 0 | 12 | 0 | 0 | 0
CC(C)(C)C(=O)OC12CCCN(C1)/C(=C/c1ccccc1)C2 (stereo unspecified) | 0 | - | 0 | 0 | 0 | - | -
Cn1cccc1-c1nc2ccc(NC(=O)c3ccccc3)cc2[nH]1 | 0 | 0 | 0 | 0 | 0 | - | -
O=C(CN1CCN(C(=O)c2ccccc2)CC1)Nc1ccccc1 | 0 | 0 | 0 | 0 | 0 | - | -
COC(=O)CSc1nc2ccccc2n1CC(=O)N(C(C)C)C(C)C | 0 | 0 | 13 | 0 | 0 | 0 | 0
NS(=O)(=O)c1ccccc1 | 0 | 0 | 11 | 15 | 0 | 0 | 0
COC(=O)c1ccc(C2c3[nH]c4ccccc4c3C[C@H]3C(=O)N(C)CC(=O)N23)cc1 (stereo partly specified) | 0 | 0 | 0 | 0 | 0 | - | -
Cc1cc(C)c2c(=O)[nH]n(C3CC(C)N(C)CC3C)c2n1 (stereo unspecified) | 0 | 0 | 0 | 9.7 | 0 | 0 | 0
CC(C)(C)NCc1ccccc1OCc1cccs1 | 0 | 0 | 11 | 13 | 0 | 0 | 0
CC(C)NC(=O)C1(C)CCCN1Cc1csc2ccccc12 (stereo unspecified) | 0 | 0 | 0 | 0 | 0 | - | -
Cc1ccc(CC2CC(=O)N(c3nc4ccccc4n3C)C2=O)cc1 (stereo unspecified) | 0 | 0 | 0 | 12 | 0 | 0 | 0
Cc1ccccc1CN1CCCCC(NC(=O)c2ccc(-c3ccccc3)cc2)C1=O (stereo unspecified) | 0 | - | 0 | 12 | 0 | 0 | 0
Nn1cnnc1N/N=C/c1cccc(Cl)c1Cl | 0 | 0 | 0 | 0 | 0 | - | -
COc1ccccc1N1CCN(S(=O)(=O)CCNC(=O)CCc2ccccc2)CC1 | 0 | 0 | 0 | 9.7 | 0 | 0 | 0
NC(=O)NC(=O)CN1C(=O)NC(c2ccccc2)(c2ccccc2)C1=O | 0 | 0 | 0 | 11 | 0 | 0 | 0
Nc1nnn(CC(=O)N/N=C/c2ccc(Cl)cc2Cl)n1 | 0 | 0 | 0 | 0 | 0 | - | -
CCOc1cccc(N(C(=O)C2COc3ccccc3O2)C(C(=O)NC2CCCCC2)c2ccc(O)cc2)c1 (stereo unspecified) | 0 | 0 | 11 | 0 | 0 | 0 | 0
C[C@@H]1CN([C@@H](C)CO)C(=O)CCCn2cc(nn2)CO[C@H]1CN(C)C(=O)Nc1ccc(F)cc1 | 0 | - | 0 | 0 | 0 | - | -
O=c1cc(SCc2ccccc2)nc[nH]1 | 0 | 0 | 0 | 12 | 0 | 0 | 0
C=CCn1c(SCC(=O)Nc2ccccc2-c2ccccc2)nnc1-c1ccccc1 | 0 | - | 0 | 13 | 0 | 0 | 0
O=[N+]([O-])c1ccc(N2CCCC2)cc1N1CCCC1 | 0 | 0 | 0 | 9.6 | 0 | 0 | 0
Nc1c(-c2ccccc2)c(CSc2nc3ccccc3[nH]2)nn1-c1cccc(Cl)c1 | 0 | 0 | 0 | 0 | 0 | - | -
COc1ccc(-c2csc(NC(=O)C3CSC4(C)CCC(=O)N34)n2)c(OC)c1 (stereo unspecified) | 0 | 0 | 0 | 0 | 0 | - | -
O=C(CC(c1ccc(F)cc1)c1ccco1)Nc1nccs1 (stereo unspecified) | 0 | 0 | 0 | 0 | 0 | - | -
COC(=O)c1ccc(C(=O)OC)c(NC(=O)COC(=O)CCOc2ccc(C)cc2)c1 | 0 | 0 | 0 | 0 | 0 | - | -
NC(=O)CCn1nc(-c2ccc(Cl)cc2)c2ccccc2c1=O | 0 | 0 | 0 | 12 | 0 | 0 | 0
CCN(CC)c1ccc(NC(=O)COC(=O)CCc2cc(OC)c(OC)c(OC)c2)cc1 | 0 | 0 | 0 | 0 | 0 | - | -
C[C@@H](c1ccccc1)N1C[C@@H](COCc2ccccc2)Oc2cc(N3CC[C@@H](O)C3)ccc2S1(=O)=O | 0 | 0 | 0 | 0 | 0 | - | -
